Data reported in ChEMBL document CHEMBL2429727, “Syntheses, biological evaluation and SAR of ingenol mebutate analogues for treatment of actinic keratosis and non-melanoma skin cancer” (Bioorg Med Chem Lett, 2013).
Active and inactive are the calls of the source. The calls are words filed in the database; no cut-off is given here.

Legend:
[1] = test system: Keratinocyte; assay: Induction of IL-8 release in human primary epidermal keratinocytes after 6 hrs by HTRF assay relative to ingenol mebutate; type: functional
[2] = Induction of oxidative burst in polymorphonuclear leukocytes (unknown origin) isolated from buffy coat at 10 uM after 40 mins by fluorescence assay relative to ingenol mebutate; type: functional
In short: (§1)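 PMN isolated and purified from fresh buffy coats, then incubated 40 min at ambient temperature with titrated compound (top concentration 10 µM) premixed with hydroethidine. Respiratory burst read as fluorescence in relative light units, emission 579 nm, excitation 485 nm. EC50 and Emax are expressed relative to the maximum effect of the ingenol mebutate reference.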

[3] = Chemical stability of the compound in aqueous buffer assessed as drug recovery after 16 hrs at pH 7.4 by HPLC analysis; type: physicochemical; conditions: read-out: Drug recovery
In short: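 DMSO stock diluted with pre-heated (37 °C) aqueous buffer pH 7.4 to at most 30% v/v organic content, then shaken. Held in the HPLC autosampler at 37 °C, first injected within 5 min, then injected repeatedly over 16 h. Recovery taken from the fall in compound peak area, UV detection normally at 270 nm.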

[4] = test system: Keratinocyte; assay: Induction of TNFalpha release in human primary epidermal keratinocytes after 6 hrs relative to ingenol mebutate; type: functional
In short: (§2)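 Human adult log-phase primary epidermal keratinocytes subcultured at 10,000 cells/well. Incubated with titrated compound for 6 h at 37 °C in humidified 95% air/5% CO2. Secreted cytokines quantified on 4-spot cytokine plates. EC50 is the concentration giving 50% of the maximum effect of the ingenol mebutate reference. Emax is maximal response relative to that reference.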

[5] = Induction of oxidative burst in polymorphonuclear leukocytes (unknown origin) isolated from buffy coat after 40 mins by fluorescence assay; type: functional, cell-based; in short: as §1
[6] = Dissociation constant, pKa of the compound; type: physicochemical
[7] = test system: Keratinocyte; assay: Induction of IL-8 release in human primary epidermal keratinocytes after 6 hrs by HTRF assay; type: functional, cell-based
[8] = Induction of necrosis in human HeLa cells after 30 mins by resazurin assay; type: cell-based; conditions: read-out: LC50
In short: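 HeLa cells exposed to increasing ester concentrations up to 400 µM for 30 min at 37 °C. Remaining metabolic activity then read with a resazurin-based dye. LC50 is the concentration causing 50% loss of metabolic activity.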

[9] = target: Protein kinase C delta type (Homo sapiens, UniProt Q05655); assay: Activation of PKCdelta (unknown origin) using phosphatidylserine […]; conditions: read-out: EC50
Protein kinase C delta type, sequence (Q05655 whole entry): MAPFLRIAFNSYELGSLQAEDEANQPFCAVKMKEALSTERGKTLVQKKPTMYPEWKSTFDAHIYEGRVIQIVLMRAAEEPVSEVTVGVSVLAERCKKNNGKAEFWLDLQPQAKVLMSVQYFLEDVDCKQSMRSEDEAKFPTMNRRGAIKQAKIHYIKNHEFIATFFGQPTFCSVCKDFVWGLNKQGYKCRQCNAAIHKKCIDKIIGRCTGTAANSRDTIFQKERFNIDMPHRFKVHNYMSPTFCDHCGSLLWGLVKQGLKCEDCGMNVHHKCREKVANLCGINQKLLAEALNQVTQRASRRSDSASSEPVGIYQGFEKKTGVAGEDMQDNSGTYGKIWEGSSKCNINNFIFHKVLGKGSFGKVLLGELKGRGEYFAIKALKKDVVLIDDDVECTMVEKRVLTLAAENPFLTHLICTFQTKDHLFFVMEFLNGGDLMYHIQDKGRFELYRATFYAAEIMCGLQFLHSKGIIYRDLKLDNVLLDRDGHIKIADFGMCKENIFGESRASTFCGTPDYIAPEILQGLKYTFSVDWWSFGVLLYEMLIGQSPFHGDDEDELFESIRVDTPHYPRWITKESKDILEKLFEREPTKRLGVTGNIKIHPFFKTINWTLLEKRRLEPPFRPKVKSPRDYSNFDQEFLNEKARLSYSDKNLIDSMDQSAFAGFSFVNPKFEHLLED
In short: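 PKCdelta assayed in vitro by phosphorylation of a PKC peptide substrate, with 0.05 mg/mL phosphatidylserine and no diacylglycerol so stimulation could be seen. Compounds serially diluted at semilogarithmic intervals, twelve points from 10 µM. Reaction started by adding ATP.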

[10] = test system: Keratinocyte; assay: Induction of TNFalpha release in human primary epidermal keratinocytes after 6 hrs; type: functional, cell-based; in short: as §2
[11] = test system: Keratinocyte; assay: Induction of TNFalpha release in human primary epidermal keratinocytes after 6 hrs in presence of PKC inhibitor bisindolylmaleimide 1; type: functional, cell-based
[12] = test system: Keratinocyte; assay: Induction of IL-8 release in human primary epidermal keratinocytes after 6 hrs by HTRF assay in presence of PKC inhibitor bisindolylmaleimide 1; type: functional, cell-based
[13] = Induction of oxidative burst in polymorphonuclear leukocytes (unknown origin) isolated from buffy coat at 10 uM after 40 mins by fluorescence assay in presence of PKC inhibitor bisindolylmaleimide 1; type: functional, cell-based

Row | Structure (SMILES) | Emax [1] [%] | Emax at 10 µM [2] [%] | remaining at 16 h [3] [%] | Emax [4] [%] | EC50 [5] [nM] | pKa [6] | EC50 [7] [nM] | CC50 at 0.5 h [8] [nM] | EC50 [9] [nM] | EC50 [10] [nM] | Activity [11] | Activity [12] | Activity [13]
1 | C/C=C(\C)C(=O)O[C@H]1C(C)=C[C@]23C(=O)[C@@H](C=C(CO)[C@@H](O)[C@]12O)[C@H]1[C@@H](C[C@H]3C)C1(C)C | 75 | 92 | 45 | 81 | 7.5 | 5.02 | 112 | 237000 |  |  |  |  | 
2 | CO/N=C(\C(=O)O[C@H]1C(C)=C[C@]23C(=O)[C@@H](C=C(CO)[C@@H](O)[C@]12O)[C@H]1[C@@H](C[C@H]3C)C1(C)C)c1ccccc1 | 54 | 120 | 68 | 52 | 49 |  | 147 | 92000 | 10.6 | 1600 |  |  | 
3 | CC1=C[C@]23C(=O)[C@@H](C=C(CO)[C@@H](O)[C@]2(O)[C@H]1OC(=O)C(C)=C(C)C)[C@H]1[C@@H](C[C@H]3C)C1(C)C | 102 | 106 | 75 | 97 | 5.9 |  | 8.6 | 174000 | 5.3 | 8 |  |  | 
4 | C/C=C(/C)C(=O)O |  |  |  |  |  | 4.3 |  |  |  |  |  |  | 
5 | C/C=C(/C)C(=O)O[C@H]1C(C)=C[C@]23C(=O)[C@@H](C=C(CO)[C@@H](O)[C@]12O)[C@H]1[C@@H](C[C@H]3C)C1(C)C [INGENOL MEBUTATE] |  |  | 60 |  | 8.7 |  | 10.3 | 230000 | 4.1 | 11.2 | inactive | inactive | inactive
6 | CCCCCCCCCCCCCCCC(=O)O[C@H]1C(C)=C[C@]23C(=O)[C@@H](C=C(CO)[C@@H](O)[C@]12O)[C@H]1[C@@H](C[C@H]3C)C1(C)C | 109 | 106 |  | 115 | 28 |  | 7.3 | 400000 | 4.7 | 8.4 |  |  | 
7 | CC1=C[C@]23C(=O)[C@@H](C=C(CO)[C@@H](O)[C@]2(O)[C@H]1OC(=O)C1(C)CCCCC1)[C@H]1[C@@H](C[C@H]3C)C1(C)C | 52 | 127 | 70 | 62 | 7.6 |  | 22 | 61000 | 2.9 | 13 |  |  | 
8 | CCC(CC)C(=O)O[C@H]1C(C)=C[C@]23C(=O)[C@@H](C=C(CO)[C@@H](O)[C@]12O)[C@H]1[C@@H](C[C@H]3C)C1(C)C | 59 | 109 | 60 | 62 | 6.3 |  | 43 | 86000 | 4.5 | 27 |  |  | 
9 | C/C=C(/C(=O)O[C@H]1C(C)=C[C@]23C(=O)[C@@H](C=C(CO)[C@@H](O)[C@]12O)[C@H]1[C@@H](C[C@H]3C)C1(C)C)c1ccccc1 | 97 | 126 | 72 | 110 | 7.4 |  | 3.8 | 103000 | 5.2 | 4.9 |  |  | 
